# Data reported in ChEMBL document CHEMBL1649161, “Pharmacokinetics of EDP-420 after ascending single oral doses in healthy adult volunteers” (Antimicrob Agents Chemother, 2009).
# Experiments:
# Homo sapiens [1] = test: Renal clearance in healthy human assessed as cumulative amount excreted in urine at 200 mg, po administered as single dose measured after 48 hrs; assay type: ADME, organism-based; conditions: in vivo
# Outline: (§1)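 Healthy adults (6 per dose) received a single fasted oral suspension dose. Urine was collected predose and over 0–2, 2–4, 4–6, 6–8, 8–12, 12–24 and 24–48 h intervals, volumes were recorded, and aliquots were stored at −20°C. Samples were assayed by LC-MS/MS. Ae0-48 is the summed volume × concentration over all intervals; the mean was reported.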
# [2] = Elimination rate constant in healthy human plasma at 400 mg, po administered as single dose measured after 120 hrs; assay type: ADME, organism-based
# [3] = Tmax in healthy human plasma at 800 mg, po administered as single dose measured after 120 hrs; assay type: ADME, organism-based
# Outline: (§2)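 Fasted healthy adults (n = 6 per group) took one oral suspension dose. Plasma was sampled from predose through 0.25–120 h postdose and measured by validated LC-MS/MS (lower limit 1 ng/ml). Tmax was read directly from observed concentration–time data using actual sampling times and reported as median with range.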
# Streptococcus pneumoniae [4] = test: Antimicrobial activity against Streptococcus pneumoniae; assay type: functional
# [5] = AUC (0 to infinity) in healthy human plasma at 400 mg, po administered as single dose measured after 120 hrs; assay type: ADME, organism-based; set-up: dose 400 mg, route oral, time infinity
# Outline: (§3)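 Healthy adults (6 per dose group) received a single oral suspension after an 8-h fast, with food withheld 4 h. EDTA blood was drawn predose to 120 h. Plasma was protein-precipitated with ACN and assayed by LC-MS/MS (clarithromycin internal standard; range 1–1,000 ng/ml). AUC0-last was computed by linear-up/log-down trapezoid; AUC0-∞ added Clast/λz. Values are noncompartmental means.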
# [6] = Apparent oral clearance in healthy human plasma at 400 mg, po administered as single dose measured after 120 hrs; assay type: ADME, organism-based
# Outline: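 Single oral suspension dose in fasted healthy adults (6 per group). Plasma was collected to 120 h and measured by LC-MS/MS (1–1,000 ng/ml). Apparent oral clearance was dose divided by AUC0-∞ (noncompartmental, linear-up/log-down trapezoid extrapolated with Clast/λz); the mean was reported.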
# [7] = Half life in healthy human plasma at 400 mg, po administered as single dose measured after 120 hrs; assay type: ADME, organism-based
# Homo sapiens [8] = test: Toxicity in healthy human assessed as changes in prothrombin time at 100 to 1200 mg, po administered as single dose; assay type: organism-based; conditions: in vivo
# Outline: (§4)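 Randomized, double-blind, placebo-controlled single ascending dose study with eight subjects per group (6 drug, 2 placebo of microcrystalline cellulose). Subjects were fasted before dosing. Safety labs were done at 120 h, with a full chemistry panel also at 72 and 96 h for the top dose. Final evaluation on day 8–10, with adverse events recorded.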
# [9] = Elimination rate constant in healthy human plasma at 1200 mg, po administered as single dose measured after 120 hrs; assay type: ADME, organism-based
# Streptococcus pneumoniae [10] = test: Antimicrobial activity against macrolide-resistant Streptococcus pneumoniae carrying mefA and/or ermB genes; assay type: functional
# Legionella sp. = test: Antimicrobial activity against Legionella sp.; assay type: functional
# [11] = AUC (0 to infinity) in healthy human plasma at 100 mg, po administered as single dose measured after 120 hrs; assay type: ADME, organism-based; set-up: dose 100 mg, route oral, time infinity; outline: as §3
# [12] = Half life in healthy human plasma at 1200 mg, po administered as single dose measured after 120 hrs; assay type: ADME, organism-based
# Streptococcus pyogenes = test: Antimicrobial activity against Streptococcus pyogenes; assay type: functional
# Homo sapiens [13] = test: Renal clearance in healthy human assessed as cumulative amount excreted in urine at 800 mg, po administered as single dose measured after 48 hrs; assay type: ADME, organism-based; conditions: in vivo; outline: as §1
# [14] = Elimination rate constant in healthy human plasma at 100 mg, po administered as single dose measured after 120 hrs; assay type: ADME, organism-based
# Homo sapiens [15] = test: Toxicity in healthy human assessed as changes in vital signs at 100 to 1200 mg, po administered as single dose; assay type: organism-based; conditions: in vivo
# Outline: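 Vital signs were taken predose and during an in-house stay (48 h for groups 1–4, 120 h for the top dose). Outpatient visits at 72, 96 and 120 h followed a single fasted oral dose, in a double-blind, placebo-controlled design with 6 active and 2 placebo per group.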
# [16] = Apparent volume of distribution in healthy human plasma at 1200 mg, po administered as single dose measured after 120 hrs; assay type: ADME, organism-based
# Homo sapiens [17] = test: Toxicity in healthy human assessed as incidence of elevated hepatic transaminase levels at 100 to 1200 mg, po administered as single dose; assay type: organism-based; conditions: in vivo; outline: as §4
# [18] = Cmax in healthy human plasma at 100 mg, po administered as single dose measured after 120 hrs; assay type: ADME, organism-based; set-up: dose 100 mg, route oral
# Outline: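 Healthy adults (n = 6 per dose) took a single oral suspension fasted (8 h before, 4 h after). Plasma was sampled from 0.25 to 120 h postdose and quantified by validated LC-MS/MS after acetonitrile precipitation (LLOQ 1 ng/ml). Cmax was read directly from observed concentration–time data; the group mean was reported.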
# [19] = Renal clearance in healthy human assessed as cumulative fraction excreted unchanged in urine at 1200 mg, po administered as single dose measured after 48 hrs; assay type: ADME, organism-based; conditions: read-out: Fraction Recovered in urine
# Outline: (§5)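 After a single oral fasted suspension dose in healthy adults (6 per group), urine was collected in intervals to 48 h and measured by LC-MS/MS. fe0-48 = Ae0-48 (summed interval volume × concentration) / dose × 100%; the mean was reported.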
# [20] = AUC (0 to last) in healthy human plasma at 1200 mg, po administered as single dose measured after 120 hrs; assay type: ADME, organism-based; set-up: dose 1200 mg, route oral, time 0 - last; outline: as §3
# Homo sapiens [21] = test: Toxicity in healthy human assessed as changes in physical parameters signs at 100 to 1200 mg, po administered as single dose; assay type: organism-based; conditions: in vivo
# [22] = Renal clearance in healthy human assessed as cumulative fraction excreted unchanged in urine at 100 mg, po administered as single dose measured after 48 hrs; assay type: ADME, organism-based; conditions: read-out: Fraction Recovered in urine; outline: as §5
# Homo sapiens [23] = test: Toxicity in healthy human assessed as changes in gamma-glutamyl transpeptidase level at 100 to 1200 mg, po administered as single dose; assay type: organism-based; conditions: in vivo; outline: as §4
# [24] = Tmax in healthy human plasma at 400 mg, po administered as single dose measured after 120 hrs; assay type: ADME, organism-based; outline: as §2
# Homo sapiens [25] = test: Renal clearance in healthy human assessed as cumulative amount excreted in urine at 100 mg, po administered as single dose measured after 48 hrs; assay type: ADME, organism-based; conditions: in vivo; outline: as §1
# Homo sapiens [26] = test: Renal clearance in healthy human assessed as cumulative amount excreted in urine at 1200 mg, po administered as single dose measured after 48 hrs; assay type: ADME, organism-based; conditions: in vivo; outline: as §1
# [27] = Elimination rate constant in healthy human plasma at 200 mg, po administered as single dose measured after 120 hrs; assay type: ADME, organism-based
# [28] = Renal clearance in healthy human at 800 mg, po administered as single dose measured after 48 hrs; assay type: ADME, organism-based, Kidney; conditions: in vivo, read-out: CL_renal (converted)
# Outline: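 Healthy adults (6 active per dose) got a single oral suspension dose after an 8-h fast, with food withheld 4 h. Urine over 0–48 h in intervals and serial EDTA plasma were assayed by validated LC-MS/MS, with plasma calibration from 1 to 1,000 ng/ml. CLR = Ae0-48 (urine volume × concentration summed) divided by plasma AUC0-48.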
# [29] = AUC (0 to infinity) in healthy human plasma at 1200 mg, po administered as single dose measured after 120 hrs; assay type: ADME, organism-based; set-up: dose 1200 mg, route oral, time infinity; outline: as §3
# [30] = AUC (0 to last) in healthy human plasma at 800 mg, po administered as single dose measured after 120 hrs; assay type: ADME, organism-based; set-up: dose 800 mg, route oral, time 0 - last; outline: as §3
compound,measurement,setting,value
CC[C@H]1OC(=O)[C@H](C)C(=O)[C@H](C)[C@@H](O[C@@H]2O[C@H](C)C[C@H](N(C)C)[C@H]2O)[C@@]2(C)C[C@@H](C)/C(=N\C(C)=O)[C@H](C)[C@@H](OC/C(=N\OCc3ccc(-n4cccn4)nc3)CO2)[C@]1(C)O [MODITHROMYCIN],Amount Recovered in urine,Homo sapiens [1],24.5 mg
same,k el at 120 h,[2],1.22e-05 s⁻¹
same,Tmax,[3],4.26 h
same,MIC,Streptococcus pneumoniae [4],0.25 µg/mL
same,AUC(0-inf),[5],14400 ng·h/mL
same,CL/F,[6],463 mL/min
same,half-life,[7],15.8 h
same,Activity,Homo sapiens [8],Non-toxic
same,k el at 120 h,[9],9.56e-06 s⁻¹
same,MIC,Streptococcus pneumoniae [10],0.25 µg/mL
same,MIC90,Legionella sp.,0.031 µg/mL
same,AUC(0-inf),[11],3430 ng·h/mL
same,half-life,[12],20.1 h
same,Ratio,Streptococcus pyogenes,32
same,Amount Recovered in urine,Homo sapiens [13],91.1 mg
same,k el at 120 h,[14],1.23e-05 s⁻¹
same,Activity,Homo sapiens [15],Non-toxic
same,Vd/F,[16],909 L
same,Activity,Homo sapiens [17],23%
same,Cmax,[18],196 ng/mL
same,dose excreted at 48 h,[19],5.84%
same,AUC(0-t) at 120 h,[20],37400 ng·h/mL
same,Activity,Homo sapiens [21],Non-toxic
same,dose excreted at 48 h,[22],8.57%
same,Activity,Homo sapiens [23],Non-toxic
same,Tmax,[24],3.25 h
same,Amount Recovered in urine,Homo sapiens [25],8.57 mg
same,Amount Recovered in urine,Homo sapiens [26],70.1 mg
same,k el at 120 h,[27],1.22e-05 s⁻¹
same,CL renal at 48 h,[28],57.5 mL/min
same,AUC(0-inf),[29],38300 ng·h/mL
same,AUC(0-t) at 120 h,[30],33400 ng·h/mL
